Test results reported in ChEMBL document CHEMBL3352317, “Protective mechanisms of acacetin against D-galactosamine and lipopolysaccharide-induced fulminant hepatic failure in mice” (J Nat Prod, 2014).
The source made the active and inactive calls. The rule behind the calls is not given here.

What was measured:
Mus musculus [1] = test: Hepatoprotective effect in GalN/LPS-induced ICR mouse FHF model assessed as reduction in ERK phosphorylation at 100 mg/kg, ip administered 1 hr prior to GalN/LPS challenge measured after 6 hrs by Western blotting analysis relative to control; format: functional, organism-based; set-up: dose 100 mg/kg
Outline: (§1)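 Livers from ICR mice given 100 mg/kg ip (5% DMSO−saline) 1 h before GalN 800 mg/kg/LPS 40 μg/kg, harvested at 6 h. Western blot: 20 μg liver homogenate protein (nuclear extracts for NF-κB), 10−17% SDS-PAGE, PVDF, blocked in 5% milk or BSA, primary antibody overnight at 4 °C, ECL detection; phospho versus total MAPKs; n = 8−10.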

Mus musculus [2] = test: Effect serum ALT level in ICR mouse at 100 mg/kg, ip by spectrophotometry (reference value: 49.6 +/- 9.9 U/L); format: ADME, organism-based; set-up: dose 100 mg/kg, route intraperitoneal; details: in vivo
Mus musculus [3] = test: Effect on liver histology in ICR mouse at 100 mg/kg, ip after 6 hr by hematoxylin/eosin staining-based assay; details: in vivo
Mus musculus [4] = test: Induction of autophagic flux in GalN/LPS-induced ICR mouse FHF model assessed as increase in Atg-7 protein expression at 100 mg/kg, ip administered 1 hr prior to GalN/LPS challenge measured after 6 hrs by Western blotting analysis relative to control; format: functional, organism-based; set-up: dose 100 mg/kg; outline: as §1
Mus musculus [5] = test: Hepatoprotective effect in GalN/LPS-induced ICR mouse FHF model assessed as serum ALT level at 50 mg/kg, ip administered 1 hr prior to GalN/LPS challenge measured after 6 hrs by spectrophotometry (reference value: 618.4 +/- 43.7 U/L); format: functional; details: route intraperitoneal
Mus musculus [6] = test: Hepatoprotective effect in GalN/LPS-induced ICR mouse FHF model assessed as reduction in NF-kappaB protein expression at 100 mg/kg, ip administered 1 hr prior to GalN/LPS challenge measured after 6 hrs by Western blotting analysis relative to control; format: functional, organism-based; set-up: dose 100 mg/kg; outline: as §1
Mus musculus [7] = test: Effect on liver histology in GalN/LPS-induced ICR mouse FHF model assessed as inhibition of hepatocellular necrosis at 100 mg/kg, ip administered 1 hr prior to GalN/LPS challenge measured after 6 hrs by hematoxylin/eosin staining-based assay; format: functional, organism-based; set-up: dose 100 mg/kg
Mus musculus [8] = test: Hepatoprotective effect in GalN/LPS-induced ICR mouse FHF model assessed as reduction in p38 phosphorylation at 100 mg/kg, ip administered 1 hr prior to GalN/LPS challenge measured after 6 hrs by Western blotting analysis relative to control; format: functional, organism-based; set-up: dose 100 mg/kg; outline: as §1
Mus musculus [9] = test: Induction of autophagic flux in GalN/LPS-induced ICR mouse FHF model assessed as […] in Beclin-1 protein expression at 100 mg/kg, ip administered 1 hr prior to GalN/LPS challenge measured after 6 hrs by Western blotting analysis relative to control; format: functional, organism-based; set-up: dose 100 mg/kg; outline: as §1
Mus musculus [10] = test: Hepatoprotective effect in GalN/LPS-induced ICR mouse FHF model assessed as survival rate at 100 mg/kg, ip administered 1 hr prior to GalN/LPS challenge measured after 24 hrs; format: functional; details: route intraperitoneal
Outline: (§2)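 Male 6-week-old ICR mice (24−26 g), fasted 18 h with water allowed. Vehicle (5% DMSO−saline) or drug suspended in it (25, 50, 100 mg/kg) given ip 1 h before ip GalN (800 mg/kg) plus LPS (40 μg/kg, E. coli O111:B4) in PBS. Survival was monitored over 24 h after the challenge. There were 10 mice per group.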

Mus musculus [11] = test: Effect on liver histology in GalN/LPS-induced ICR mouse FHF model assessed as inhibition of increase in inflammatory cell infiltration at 100 mg/kg, ip administered 1 hr prior to GalN/LPS challenge measured after 6 hrs by hematoxylin/eosin staining-based assay; format: functional, organism-based; set-up: dose 100 mg/kg
Mus musculus [12] = test: Hepatoprotective effect in GalN/LPS-induced ICR mouse FHF model assessed as serum ALT level at 25 mg/kg, ip administered 1 hr prior to GalN/LPS challenge measured after 6 hrs by spectrophotometry (reference value: 618.4 +/- 43.7 U/L); format: functional; details: route intraperitoneal
Mus musculus [13] = test: Hepatoprotective effect in GalN/LPS-induced ICR mouse FHF model assessed as serum ALT level at 100 mg/kg, ip administered 1 hr prior to GalN/LPS challenge measured after 6 hrs by spectrophotometry (reference value: 618.4 +/- 43.7 U/L); format: functional; details: route intraperitoneal
Mus musculus [14] = test: Induction of autophagic flux in GalN/LPS-induced ICR mouse FHF model assessed as increase in Atg-5 protein expression at 100 mg/kg, ip administered 1 hr prior to GalN/LPS challenge measured after 6 hrs by Western blotting analysis relative to control; format: functional, organism-based; set-up: dose 100 mg/kg; outline: as §1
Mus musculus [15] = test: Hepatoprotective effect in GalN/LPS-induced ICR mouse FHF model assessed as reduction in TLR4 protein expression at 100 mg/kg, ip administered 1 hr prior to GalN/LPS challenge measured after 6 hrs by Western blotting analysis relative to control; format: functional, organism-based; set-up: dose 100 mg/kg; outline: as §1
Mus musculus [16] = test: Hepatoprotective effect in GalN/LPS-induced ICR mouse FHF model assessed as serum TNF-alpha level at 100 mg/kg, ip administered 1 hr prior to GalN/LPS challenge measured after 6 hrs by ELISA (reference value: 78.9 +/- 14.9 pg/ml); format: functional; details: route intraperitoneal
Mus musculus [17] = test: Induction of autophagic flux in GalN/LPS-induced ICR mouse FHF model assessed as increase in LC3-2 protein expression at 100 mg/kg, ip administered 1 hr prior to GalN/LPS challenge measured after 6 hrs by Western blotting analysis relative to control; format: functional, organism-based; set-up: dose 100 mg/kg; outline: as §1
Mus musculus [18] = test: Induction of autophagic flux in GalN/LPS-induced ICR mouse FHF model assessed as reduction in p62 level at 100 mg/kg, ip administered 1 hr prior to GalN/LPS challenge measured after 6 hrs by Western blotting analysis relative to control; format: functional, organism-based; set-up: dose 100 mg/kg; outline: as §1
Hepatocyte = test: Hepatoprotective effect in primary hepatocytes (unknown origin); format: functional, cell-based
Mus musculus [19] = test: Effect on serum TNF-alpha level in ICR mouse at 100 mg/kg, ip by ELISA (reference value: 14.1 +/- 1.1 pg/ml); format: ADME, organism-based; set-up: dose 100 mg/kg, route intraperitoneal; details: in vivo
Mus musculus [20] = test: Effect on serum IL-6 level in ICR mouse at 100 mg/kg, ip by ELISA (reference value: 96.7 +/- 4.9 pg/ml); format: ADME, organism-based; set-up: dose 100 mg/kg, route intraperitoneal; details: in vivo
Mus musculus [21] = test: Hepatoprotective effect in GalN/LPS-induced ICR mouse FHF model assessed as reduction in JNK phosphorylation at 100 mg/kg, ip administered 1 hr prior to GalN/LPS challenge measured after 6 hrs by Western blotting analysis relative to control; format: functional, organism-based; set-up: dose 100 mg/kg; outline: as §1
Mus musculus [22] = test: Toxicity in ICR mouse at 100 mg/kg, ip; format: organism-based; set-up: dose 100 mg/kg, route intraperitoneal; details: in vivo
Mus musculus [23] = test: Effect on liver histology in GalN/LPS-induced ICR mouse FHF model assessed as inhibition of multiple areas of portal inflammation at 100 mg/kg, ip administered 1 hr prior to GalN/LPS challenge measured after 6 hrs by hematoxylin/eosin staining-based assay; format: functional, organism-based; set-up: dose 100 mg/kg
Mus musculus [24] = test: Hepatoprotective effect in GalN/LPS-induced ICR mouse FHF model assessed as serum TNF-alpha level at 100 mg/kg, ip administered 1 hr prior to GalN/LPS challenge measured after 6 hrs by ELISA (reference value: 605.8 +/- 96.8 pg/ml); format: functional; details: route intraperitoneal
Mus musculus [25] = test: Hepatoprotective effect in ip dosed GalN/LPS-induced ICR mouse FHF model assessed as survival rate administered 1 hr prior to GalN/LPS challenge measured up to 24 hrs; format: functional, organism-based; outline: as §2
Mus musculus [26] = test: Induction of autophagic flux in GalN/LPS-induced ICR mouse FHF model assessed as increase in autophagic vacuoles at 100 mg/kg, ip administered 1 hr prior to GalN/LPS challenge measured after 6 hrs by transmission electron microscopy relative to control; format: functional, organism-based; set-up: dose 100 mg/kg
Outline: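 Mice given 100 mg/kg ip 1 h before GalN (800 mg/kg)/LPS (40 μg/kg); liver fixed at 6 h in 2.5% glutaraldehyde, 1% formaldehyde, 100 mM sodium phosphate pH 7.2; ultrathin 60−70 nm sections counterstained with uranyl acetate and lead citrate, autophagic vacuoles counted by transmission electron microscopy; n = 8−10.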

In the case of COc1ccc(-c2cc(=O)c3c(O)cc(O)cc3o2)cc1 [ACACETIN], the Activity (Mus musculus [1]) is reported as “Active”, the Activity (Mus musculus [2]) is reported as 64.4 U/L and the Activity (Mus musculus [3]) is reported as “Non-toxic”. The Activity (Mus musculus [4]) was “Active”, the Activity (Mus musculus [5]) was 395.6 U/L and the Activity (Mus musculus [6]) was “Active”. The Activity (Mus musculus [7]) was “Active”, the Activity (Mus musculus [8]) was “Active” and the Activity (Mus musculus [9]) was “inactive”. For the same compound, the survival at 100 mg/kg (Mus musculus [10]) was 80%, the Activity (Mus musculus [11]) was “Active” and the Activity (Mus musculus [12]) was 520.1 U/L. For the same compound, the Activity (Mus musculus [13]) was 361.3 U/L, the Activity (Mus musculus [14]) was “Active” and the Activity (Mus musculus [15]) was “Active”. For the same compound, the Activity (Mus musculus [16]) was 27.4 pg/mL, the Activity (Mus musculus [17]) was “Active” and the Activity (Mus musculus [18]) was “Active”. The Activity (Hepatocyte) was “Active”, the Activity (Mus musculus [19]) was 13.1 pg/mL and the Activity (Mus musculus [20]) was 131 pg/mL. The Activity (Mus musculus [21]) was “Active”, the Activity (Mus musculus [22]) was “Non-toxic” and the Activity (Mus musculus [23]) was “Active”. For the same compound, the Activity (Mus musculus [24]) was 27.4 pg/mL, the Survival (Mus musculus [25]) was “Dose-dependent effect” and the Activity (Mus musculus [26]) was “Active”.
